Assay results taken from ChEMBL document CHEMBL1141705, “Optimization of a series of multi-isoform PI3 kinase inhibitors” (Bioorg Med Chem Lett, 2008).

Key:
[1] = Distribution coefficient, log D of the compound; type: physicochemical; details: octanol/water
In short: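 logD was determined experimentally at pH 7.4.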

[2] = Cmax in Han/Wistar rat at 3 mg/kg, po; type: ADME, organism-based; design: dose 3 mg/kg, route oral; details: in vivo
In short: (§1)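 Han-Wistar rats received a single oral dose of 3 mg/kg. Plasma Cmax is reported in ng/mL and AUC in ng h/mL.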

[3] = AUC in Han/Wistar rat at 3 mg/kg, po; type: ADME, organism-based; design: dose 3 mg/kg, route oral; details: plasma; in short: as §1

| Compound | logD [1] | Cmax [2] [ng/mL] | AUC [3] [ng·h/mL] |
| --- | --- | --- | --- |
| Cc1ccc(-c2ccc3c(c2)N(c2nc4c(s2)C(=O)NC(C)(C)C4)CCO3)nn1 | 2.32 |  |  |
| COC[C@H](O)Cn1cc(-c2ccc3c(c2)N(c2nc4c(s2)C(=O)NC(C)(C)C4)CCO3)cn1 |  | 187 | 807 |
| Cc1ccc(Nc2ccc3c(c2)N(c2nc4c(s2)C(=O)NC(C)(C)C4)CCO3)nn1 | 2.39 | 105 | 345 |
| CC1(C)Cc2nc(N3CCOc4ccc(Nc5ccc(N6CCNCC6)nn5)cc43)sc2C(=O)N1 | 0.6 |  |  |
| CN1CCN(c2ccc(Nc3ccc4c(c3)N(c3nc5c(s3)C(=O)NC(C)(C)C5)CCO4)nn2)CC1 | 1.76 |  |  |
| Cc1cc(C)c(Nc2ccc3c(c2)N(c2nc4c(s2)C(=O)NC(C)(C)C4)CCO3)nn1 | 1.97 |  |  |
| CCn1nc(C)c(-c2ccc3c(c2)N(c2nc4c(s2)C(=O)NC(C)(C)C4)CCO3)c1C | 3.57 | 139 | 591 |
| COCC(O)Cn1cc(-c2ccc3c(c2)N(c2nc4c(s2)C(=O)NC(C)(C)C4)CCO3)cn1 (stereo unspecified) | 2.19 | 159 | 495 |
| CC1(C)Cc2nc(N3CCOc4ccc(-c5cnn(Cc6cccnc6)c5)cc43)sc2C(=O)N1 | 2.94 |  |  |
| Cc1nn(C)cc1-c1ccc2c(c1)N(c1nc3c(s1)C(=O)NC(C)(C)C3)CCO2 | 3 |  |  |
| CC1(C)Cc2nc(N3CCOc4ccc(Nc5ccc(-c6ccccc6)nn5)cc43)sc2C(=O)N1 | 3.72 |  |  |
| CC1(C)Cc2nc(N3CCOc4ccc(-c5ccc(N6CCNCC6)nn5)cc43)sc2C(=O)N1 | 2.45 |  |  |
| CC1(C)Cc2nc(N3CCOc4ccc(-c5cnn(CCN)c5)cc43)sc2C(=O)N1 | 1.16 |  |  |
| Cn1ncc(-c2ccc3c(c2)N(c2nc4c(s2)C(=O)NC(C)(C)C4)CCO3)c1N | 1.98 |  |  |
| Cc1n[nH]c(C)c1-c1ccc2c(c1)N(c1nc3c(s1)C(=O)NC(C)(C)C3)CCO2 | 3.04 |  |  |
| CC(C)(O)Cn1cc(-c2ccc3c(c2)N(c2nc4c(s2)C(=O)NC(C)(C)C4)CCO3)cn1 | 2.74 | 195 | 1000 |
| CN1CCN(c2ccc(-c3ccc4c(c3)N(c3nc5c(s3)C(=O)NC(C)(C)C5)CCO4)nn2)CC1 | 1.75 |  |  |
| Cc1nn(CC(C)(C)O)c(C)c1-c1ccc2c(c1)N(c1nc3c(s1)C(=O)NC(C)(C)C3)CCO2 | 2.3 |  |  |
| CN(C)c1ccc(-c2ccc3c(c2)N(c2nc4c(s2)C(=O)NC(C)(C)C4)CCO3)nn1 | 2.61 |  |  |
| COc1ccc(-c2ccc3c(c2)N(c2nc4c(s2)C(=O)NC(C)(C)C4)CCO3)nn1 | 0.22 |  |  |
| CC1(C)Cc2nc(N3CCOc4ccc(-c5cn[nH]c5)cc43)sc2C(=O)N1 | 2.68 |  |  |
| Cn1cc(-c2ccc3c(c2)N(c2nc4c(s2)C(=O)NC(C)(C)C4)CCO3)cn1 | 2.63 |  |  |
| CCn1cc(-c2ccc3c(c2)N(c2nc4c(s2)C(=O)NC(C)(C)C4)CCO3)cn1 | 2.73 |  |  |
| CC1(C)Cc2nc(N3CCOc4ccc(-c5cnn(Cc6ccccc6)c5)cc43)sc2C(=O)N1 | 3.91 | 103 | 455 |
| COc1ccc(Nc2ccc3c(c2)N(c2nc4c(s2)C(=O)NC(C)(C)C4)CCO3)nn1 | 2.74 |  |  |
| CC1(C)Cc2nc(N3CCOc4ccc(-c5ccc(N)nn5)cc43)sc2C(=O)N1 | 1.94 | 14 | 78 |
| Cc1nn(C)c(C)c1-c1ccc2c(c1)N(c1nc3c(s1)C(=O)NC(C)(C)C3)CCO2 | 3.23 |  |  |
| Cc1nn(CCCN)cc1-c1ccc2c(c1)N(c1nc3c(s1)C(=O)NC(C)(C)C3)CCO2 | 0.38 |  |  |
